# Data as given in ChEMBL document CHEMBL1130403, “Synthesis and biological activity of novel nonnucleoside inhibitors of HIV-1 reverse transcriptase. 2-Aryl-substituted benzimidazoles” (J Med Chem, 1997).
# Key:
# [1] = target: Human immunodeficiency virus type 1 reverse transcriptase (Human immunodeficiency virus 1) (UniProt Q72547); assay: Inhibition of HIV-1 (wild type) reverse transcriptase at 10 uMol.; conditions: 10 uM
# In short: (§1)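 Purified heterodimer RT (0.015 mg/mL) incubated with or without inhibitor (10 μM) in 25 mM Tris pH 8.0, 75 mM KCl, 8 mM MgCl₂, 2 mM DTT, 0.1 mg/mL BSA, CHAPS, 0.1 units poly(rC)-oligo(dG), 0.01 mM dGTP plus [α-³⁵S]-dGTP; 30 min, 37 °C. Nucleotide incorporation expressed relative to no-inhibitor control.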
# CEM-SS = assay: In vitro 50% cellular protection of CEM-SS cells from HIV-1 induced cytopathicity.; assay type: functional, cell-based; conditions: Homo sapiens
# [2] = target: Human immunodeficiency virus type 1 reverse transcriptase (Human immunodeficiency virus 1, UniProt Q72547); assay: The quantity of compound required to reduce WT Reverse transcriptase activity by 50%
# In short: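 RNA-dependent DNA polymerase activity of purified heterodimer RT (0.015 mg/mL) at various inhibitor concentrations; 25 mM Tris pH 8.0, 75 mM KCl, 8 mM MgCl₂, 2 mM DTT, 0.1 mg/mL BSA, CHAPS, poly(rC)-oligo(dG) template-primer, 0.01 mM dGTP with [α-³⁵S]-dGTP tracer; 30 min at 37 °C; radiolabel incorporation read.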
# [3] = target: Human immunodeficiency virus type 1 reverse transcriptase (Human immunodeficiency virus 1) (UniProt Q72547); assay: Compound is evaluated for the percent inhibition of HIV-1 WT Reverse transcriptase at 10 uM drug concentration; in short: as §1
# [4] = target: Human immunodeficiency virus type 1 reverse transcriptase (Human immunodeficiency virus 1) (UniProt Q72547); assay: Compound is evaluated for the percentage of inhibition of HIV-1 WT Reverse transcriptase at 10 uM drug concentration
# In short: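 Purified heterodimer HIV-1 WT RT (0.015 mg/mL), RNA-dependent DNA polymerase assay; poly(rC)-oligo(dG) template-primer (0.1 units), 0.01 mM dGTP plus [α-³⁵S]-dGTP, in 25 mM Tris pH 8.0, 75 mM KCl, 8 mM MgCl₂, 2 mM DTT, 0.1 mg/mL BSA, CHAPS; 30 min, 37 °C. Nucleotide incorporation relative to no-inhibitor control gives % inhibition.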
Structure (SMILES),inhibition [1],EC50 (CEM-SS),other results
Fc1cccc(F)c1COCc1nc2ccccc2n1Cc1c(F)cccc1F,7%,,
Fc1cccc(F)c1Cn1c(-c2c(F)cccc2F)nc2ccccc21,93%,1700 nM,IC50 [2]: 110 nM
Cc1cccc2c1nc(-c1cccnc1)n2Cc1c(F)cccc1F,35%,31600 nM,
Cc1cccc2c1nc(-c1ccncc1)n2Cc1c(F)cccc1F,70%,3500 nM,
Cc1cccc2c1nc(-c1c(F)cccc1F)n2Cc1c(Cl)cccc1Cl,58%,3160 nM,
Cc1cccc2c1nc(CO)n2Cc1c(F)cccc1F,12%,,
Fc1cccc(F)c1-c1nc2ccccc2n1Cc1ccccc1,71%,> 32000 nM,IC50 [2]: 18600 nM
O=C(c1c(F)cccc1F)n1c(-c2c(F)cccc2F)nc2ccccc21,8%,,
Cc1cccc2c1nc(-c1c(F)cccc1F)n2Cc1ccccc1,87%,750 nM,IC50 [2]: 1600 nM
Cc1cccc2c1nc(C(C)C)n2Cc1c(F)cccc1F,53%,,
Cc1cccc2c1nc(C=O)n2Cc1c(F)cccc1F,59%,,
Cc1ccccc1-c1nc2ccccc2n1Cc1c(F)cccc1F,71%,,
Cc1cccc2c1nc(-c1ccc(C#N)cc1)n2Cc1c(F)cccc1F,26%,,
Cc1cccc2c1nc(-c1c(F)cccc1F)n2S(=O)(=O)c1ccccc1,39%,,
Cc1cccc2c1nc(-c1cccc3ccccc13)n2Cc1c(F)cccc1F,2%,,
O=S(=O)(c1ccccc1)n1c(-c2c(F)cccc2F)nc2ccccc21,52%,,
Cc1cccc2c1nc(-c1c(F)cccc1F)n2Cc1c(F)c(F)c(F)c(F)c1F,36%,,
Cc1nc2ccccc2n1Cc1c(F)cccc1F,22%,,
Cc1cccc2c1nc(-c1ccc3ccccc3c1)n2Cc1c(F)cccc1F,8%,,
Cc1cccc2c1nc(-c1c(F)cccc1F)n2Cc1c(F)cccc1F,92%,440 nM,IC50 [2]: 200 nM
Cc1cccc2c1ncn2Cc1c(F)cccc1F,40%,,
Fc1cccc(F)c1Cn1c(-c2ccccc2)nc2ccccc21,,6060 nM,inhibition [3]: 77%; IC50 [2]: 16000 nM
Fc1cccc(F)c1C1SCc2nc3ccccc3n21 (centres undefined) [THIAZOLOBENZIMIDAZOLE],,520 nM,inhibition [4]: 84%; IC50 [2]: 500 nM
Cc1cccc2c1nc(-c1c(F)cccc1F)n2Cc1cccnc1,43%,,
